Series [1] deals with Trichophyton rubrum. As to the kind of experiment: MIC, filamentous fungi, Trichophyton rubrum. The note with it: ATCC28189, read-out: MIC Tr. Type of series: cell-based. The procedure, abridged: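 T. rubrum ATCC 28189 was grown on potato dextrose agar, and inocula were prepared in RPMI 1640 medium. MIC was determined following CLSI M38-A2 for filamentous fungi.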
Series [2] relates to Escherichia coli. Nature of the series: MIC determination against bacteria. The following applies: read-out: MIC Ec. The series is classed as cell-based.
The subject of series [3] is Candida albicans. The following applies: cited from earlier work.
Series [4] deals with Candida albicans. As to the kind of experiment: MIC, broth microdilution, Candida albicans. Type of series: cell-based. The following applies: Table 5; CLSI M27-A3 with modifications, Lambert–Pearson plot; ATCC 24433. The procedure, abridged:
(§1)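 Yeasts were precultured in liquid YPD at 37 °C, 70 rpm, for 24 hours. MIC was determined by CLSI M27-A3 broth microdilution, modified for turbidimetric detection. The assay used MOPS-buffered RPMI 1640 without sodium bicarbonate, with cell density read at 600 nm. MIC was derived from a Lambert–Pearson plot of cell density.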

For series [5], the system named is Candida parapsilosis. As to the kind of experiment: MIC, broth microdilution, Candida parapsilosis. The following applies: Table 5; CLSI M27-A3 with modifications, Lambert–Pearson plot; ATCC 22019. Type of series: cell-based. In a few lines:
as §1
Background: In broth dilution the organism is exposed to a series of concentrations in liquid medium.

Series [6] concerns human erythrocytes. The following applies: cited from earlier work.
Series [7] has as its system Candida auris. As to the kind of experiment: MIC, broth microdilution, Candida auris. The series is classed as cell-based. The note with it: Table 5; CLSI M27-A3 with modifications, Lambert–Pearson plot; DSMZ-No. 21092. The procedure, abridged: as §1
The subject of series [8] is rabbit erythrocytes. The following applies: cited from earlier work.
The test system of series [9] is Listeria monocytogenes. As to the kind of experiment: MIC determination, Listeria monocytogenes. Type of series: cell-based. The following applies: Table 5; Mueller Hinton broth, CLSI M7A9 with modifications, triplicate; ATCC BAA-679/EGD-e. In a few lines: (§2)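 Bacteria pre-cultured overnight at 37 °C/5% CO2 in culture medium as inoculum. MIC of test peptides determined by broth dilution in Mueller Hinton broth following CLSI M7A9 with modifications for bacteria. All tests run in triplicate.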

For series [10], the system named is Pseudomonas aeruginosa. Nature of the series: MIC determination, Pseudomonas aeruginosa. The series is classed as cell-based. The following applies: Table 5; Mueller Hinton broth, CLSI M7A9 with modifications, triplicate; ATCC 27853. In a few lines: as §2
The test system of series [11] is mammalian cell line. The following applies: in vitro; cited from earlier work.

In brackets after ≈: the same amount, converted by molar mass. Like-named read-outs stand apart in the source and are kept apart here. Where no end group is shown, it is not given here.

With `C[C@@H]1[C@H](O)[C@@H](C)/C=C/C=C/C=C/C=C/C=C/C=C/C=C/[C@H](O[C@@H]2O[C@H](C)[C@@H](O)[C@H](N)[C@@H]2O)C[C@@H]2O[C@](O)(C[C@@H](O)C[C@@H](O)[C@H](O)CC[C@@H](O)C[C@@H](O)CC(=O)O[C@H]1C)C[C@H](O)[C@H]2C(=O)O` [amphotericin B], in series [1], the MIC was 0.125 µg/mL (≈ 0.135 µM).
`CC1(C)S[C@@H]2[C@H](NC(=O)[C@H](N)c3ccccc3)C(=O)N2[C@H]1C(=O)O` [ampicillin]: the MIC in [2] was found to be 0.195 µg/mL (≈ 0.559 µM).
As to `OC(Cn1cncn1)(Cn1cncn1)c1ccc(F)cc1F` [fluconazole], the MIC in series [3] (against Candida albicans) is 8 to 16 µg/mL.
For SRSELIVHQRLF-NH2 [Cm-p5], in [4], the “MIC C. albicans” value was 10 µg/mL. Also, the “MIC C. parapsilosis” value in [5] stood at 32 µg/mL. For the same compound, the hemolytic activity result in [6] and in [8] was “nonhemolytic” in each case. Further, in series [7], the “MIC C. auris” value was 11 µg/mL. Further, the MIC in series [3] (against C. albicans, native peptide) was 10 µg/mL. In series [3] (against Candida albicans), the “fungistatic action, concentration range” value is 10 to 40 µg/mL. Moreover, the “MIC Listeria monocytogenes” value in series [9] is greater than 100 µg/mL. Besides, the “MIC Pseudomonas aeruginosa” value in series [10] is greater than 100 µg/mL. In addition, the “toxicity against a mammalian cell line” value in series [11] is reported as “did not exhibit any toxicity”.

As a reminder, the MIC is the lowest concentration that inhibits growth of the organism.
